Values after ≈ are worked out from the molar mass of the structure shown.
Tests used:
Streptococcus pneumoniae [1] = assay: Antibacterial activity against macrolide-susceptible Streptococcus pneumoniae after overnight incubation by agar dilution method; type: functional
In short: (§1)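 Agar dilution MICs on Mueller-Hinton agar with 5% sheep blood. Inoculum 10^4 CFU/spot, incubated overnight at 35°C in ambient air. Clinical S. pneumoniae or group A streptococcal isolates; resistance genotypes (erm(B), erm(A), mef(A)/mef(E)) were assigned by PCR. S. pneumoniae ATCC 49619 served as QC strain in each run. Range, MIC50 and MIC90 reported per phenotype group.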

Streptococcus pneumoniae [2] = assay: Antibacterial activity against Streptococcus pneumoniae harboring erm(B) gene after overnight incubation by agar dilution method; type: functional
In short: (§2)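 Clinical isolates collected 1998–2008, with macrolide-resistance genes confirmed by PCR. MICs by agar dilution on Mueller-Hinton agar with 5% sheep blood. Inoculum 10^4 CFU/spot, incubated overnight at 35°C in ambient air. S. pneumoniae ATCC 49619 was the quality-control strain in every run.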

Streptococcus pneumoniae [3] = assay: Antibacterial activity against Streptococcus pneumoniae harboring erm(A) gene after overnight incubation by agar dilution method; type: functional; in short: as §2
Streptococcus pneumoniae [4] = assay: Antibacterial activity against Streptococcus pneumoniae harboring erm(B) and mef(A) gene after overnight incubation by agar dilution method; type: functional; in short: as §2
Streptococcus pneumoniae [5] = assay: Antibacterial activity against Streptococcus pneumoniae harboring mutation in L4 ribosomal protein after overnight incubation by agar dilution method; type: functional; in short: as §2
Streptococcus pneumoniae [6] = assay: Antibacterial activity against Streptococcus pneumoniae harboring mutation in 23S rRNA after overnight incubation by agar dilution method; type: functional; in short: as §2
Streptococcus pneumoniae [7] = assay: Antibacterial activity against quinolone-susceptible Streptococcus pneumoniae after overnight incubation by agar dilution method; type: functional
In short: (§3)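 Agar dilution on Mueller-Hinton agar supplemented with 5% sheep blood. Inoculum 10^4 CFU/spot, incubated overnight at 35°C in ambient air. Test strains were clinical pneumococcal isolates. S. pneumoniae ATCC 49619 was included as the quality control strain in each run. MIC range, MIC50 and MIC90 were reported for each susceptibility category.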

Streptococcus pneumoniae [8] = assay: Antibacterial activity against quinolone-resistant Streptococcus pneumoniae after overnight incubation by agar dilution method; type: functional; in short: as §3
Streptococcus pneumoniae [9] = assay: Antibacterial activity against macrolide-resistant Streptococcus pneumoniae harboring mef(A) gene after overnight incubation by agar dilution method; type: functional; in short: as §1
Streptococcus pneumoniae [10] = assay: Antibacterial activity against macrolide-resistant Streptococcus pneumoniae harboring mutation in L4 ribosomal protein after overnight incubation by agar dilution method; type: functional; in short: as §1
Streptococcus pyogenes [11] = assay: Antibacterial activity against macrolide-susceptible Streptococcus pyogenes after overnight incubation by agar dilution method; type: functional
In short: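 Agar dilution on Mueller-Hinton agar supplemented with 5% sheep blood, inoculum 10^4 CFU/spot, read after overnight incubation at 35°C in ambient air. Clinical isolates with defined genotypes; S. pneumoniae ATCC 49619 quality control strain included in each run. MIC50/MIC90 are MICs inhibiting 50% and 90% of isolates.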

Streptococcus pyogenes [12] = assay: Antibacterial activity against Streptococcus pyogenes harboring erm(A) gene after overnight incubation by agar dilution method; type: functional; in short: as §2
Streptococcus pyogenes [13] = assay: Antibacterial activity against Streptococcus pyogenes harboring mutation in L4 ribosomal protein after overnight incubation by agar dilution method; type: functional; in short: as §2
Streptococcus pneumoniae [14] = assay: Antibacterial activity against macrolide-susceptible Streptococcus pneumoniae 1077 after 49 passages and 10 compound-free subculturing by retest method; type: functional
Streptococcus pneumoniae [15] = assay: Antibacterial activity against macrolide-resistant Streptococcus pneumoniae 24 harboring erm(B) gene after 14 passages and 10 compound-free subculturing by retest method; type: functional; conditions: Streptococcus pneumoniae, 24; read-out: MIC
In short: (§4)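 Multistep selection by daily serial passage in subinhibitory drug concentrations. Medium was cation-adjusted Mueller-Hinton broth plus 5% lysed horse blood. Each day the next inoculum came from the tube 1–2 dilutions below the MIC whose turbidity matched the growth control, for up to 50 days. Clone MICs by CLSI macrodilution; identity to the parent confirmed by SmaI PFGE.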

Streptococcus pneumoniae [16] = assay: Antibacterial activity against macrolide-resistant Streptococcus pneumoniae 1076 harboring erm(B) and mef(A) gene after 18 passages and 10 compound-free subculturing by retest method; type: functional; in short: as §4
Streptococcus pneumoniae [17] = assay: Antibacterial activity against macrolide-resistant Streptococcus pneumoniae 1076 harboring erm(B) and mef(A) gene after 14 passages and 10 compound-free subculturing by retest method; type: functional; in short: as §4
Streptococcus pneumoniae [18] = assay: Antibacterial activity against macrolide-resistant Streptococcus pneumoniae 1635 harboring erm(A) gene after 49 passages and 10 compound-free subculturing by retest method; type: functional; in short: as §4
Streptococcus pneumoniae [19] = assay: Antibacterial activity against macrolide-resistant Streptococcus pneumoniae 2686 harboring mutation in L4 ribosomal protein after 25 passages and 10 compound-free subculturing by retest method; type: functional
Streptococcus pneumoniae [20] = assay: Antibacterial activity against macrolide-susceptible Streptococcus pneumoniae 7127 harboring S20N mutation in L4 ribosomal protein and A105V mutation in L22 ribosomal protein after 15 passages and 10 compound-free subculturing by retest method; type: functional
Streptococcus pneumoniae [21] = assay: Antibacterial activity against macrolide-susceptible Streptococcus pneumoniae 7127 harboring S20N mutation in L4 ribosomal protein and A105V mutation in L22 ribosomal protein after 43 passages and 10 compound-free subculturing by retest method; type: functional
Streptococcus pneumoniae [22] = assay: Antibacterial activity against macrolide-resistant Streptococcus pneumoniae 3009 harboring mutation in 23S rRNA after 25 passages and 10 compound-free subculturing by retest method; type: functional
Streptococcus pneumoniae [23] = assay: Antibacterial activity against macrolide-resistant Streptococcus pneumoniae 1076 harboring erm(B) and mef(A) gene after overnight incubation by agar dilution method; type: functional
Streptococcus pneumoniae [24] = assay: Antibacterial activity against macrolide-resistant Streptococcus pneumoniae 1635 harboring erm(A) gene after overnight incubation by agar dilution method; type: functional
Streptococcus pneumoniae [25] = assay: Antibacterial activity against macrolide-resistant Streptococcus pneumoniae 2686 harboring mutation in L4 ribosomal protein after overnight incubation by agar dilution method; type: functional
Streptococcus pneumoniae [26] = assay: Antibacterial activity against macrolide-resistant Streptococcus pneumoniae 3009 harboring mutation in 23S rRNA after overnight incubation by agar dilution method; type: functional
Streptococcus pyogenes [27] = assay: Antibacterial activity against macrolide-resistant Streptococcus pyogenes 2094 harboring erm(A) gene after overnight incubation by agar dilution method
Streptococcus pyogenes [28] = assay: Antibacterial activity against macrolide-resistant Streptococcus pyogenes 2011 harboring mef(A) gene after overnight incubation by agar dilution method
Streptococcus pyogenes [29] = assay: Antibacterial activity against macrolide-resistant Streptococcus pyogenes 2094 harboring erm(A) gene after 22 passages and 10 compound-free subculturing by retest method
Streptococcus pyogenes [30] = assay: Antibacterial activity against macrolide-resistant Streptococcus pyogenes 237 harboring mutation in L4 ribosomal protein after 20 passages and 10 compound-free subculturing by retest method
Streptococcus pyogenes [31] = assay: Antibacterial activity against macrolide-resistant Streptococcus pyogenes 237 harboring mutation in L4 ribosomal protein after 43 passages and 10 compound-free subculturing by retest method
Streptococcus pyogenes [32] = assay: Antibacterial activity against macrolide-resistant Streptococcus pyogenes 237 harboring mutation in L4 ribosomal protein after 50 passages following overnight incubation by agar dilution method

SMILES | MIC50 (Streptococcus pneumoniae [1]) | MIC (Streptococcus pneumoniae [3]) | MIC (Streptococcus pneumoniae [6]) | MIC50 (Streptococcus pneumoniae [7]) | MIC90 (Streptococcus pneumoniae [7]) | MIC50 (Streptococcus pneumoniae [8]) | MIC50 (Streptococcus pneumoniae [9]) | MIC90 (Streptococcus pneumoniae [9]) | MIC50 (Streptococcus pyogenes [11]) | MIC90 (Streptococcus pyogenes [11]) | MIC50 (Streptococcus pyogenes [12]) | MIC90 (Streptococcus pyogenes [12]) | MIC (Streptococcus pyogenes [13]) | MIC (Streptococcus pneumoniae [14]) | MIC (Streptococcus pneumoniae [15]) | MIC (Streptococcus pneumoniae [16]) | MIC (Streptococcus pneumoniae [17]) | MIC (Streptococcus pneumoniae [18]) | MIC (Streptococcus pneumoniae [19]) | MIC (Streptococcus pneumoniae [20]) | further results
CC[C@H]1OC(=O)[C@H](C)[C@@H](O[C@H]2C[C@@](C)(OC)[C@@H](O)[C@H](C)O2)[C@H](C)[C@@H](O[C@@H]2O[C@H](C)C[C@H](N(C)C)[C@H]2O)[C@](C)(OC)C[C@@H](C)C(=O)[C@H](C)[C@@H](O)[C@]1(C)O [CLARITHROMYCIN] | 0.03 µg/mL (≈ 0.0401 µM) | 0.25 µg/mL (≈ 0.334 µM) | 8 µg/mL (≈ 10.7 µM) | 16 µg/mL (≈ 21.4 µM) | > 64 µg/mL | 0.03 µg/mL (≈ 0.0401 µM) | 2 µg/mL (≈ 2.67 µM) | 4 µg/mL (≈ 5.35 µM) | 0.03 µg/mL (≈ 0.0401 µM) | 0.06 µg/mL (≈ 0.0802 µM) | 2 µg/mL (≈ 2.67 µM) | > 64 µg/mL | 1 µg/mL (≈ 1.34 µM) | > 64 µg/mL | > 64 µg/mL | > 64 µg/mL | > 64 µg/mL | > 64 µg/mL | 16 µg/mL (≈ 21.4 µM) | 16 µg/mL (≈ 21.4 µM) | MIC90 (Streptococcus pneumoniae [1]): 0.06 µg/mL (≈ 0.0802 µM); MIC50 (Streptococcus pneumoniae [2]): > 64 µg/mL; MIC50 (Streptococcus pneumoniae [4]): > 64 µg/mL; MIC50 (Streptococcus pneumoniae [5]): 16 µg/mL (≈ 21.4 µM); MIC90 (Streptococcus pneumoniae [5]): 32 µg/mL (≈ 42.8 µM); MIC50 (Streptococcus pneumoniae [10]): 16 µg/mL (≈ 21.4 µM); MIC90 (Streptococcus pneumoniae [10]): 32 µg/mL (≈ 42.8 µM); MIC (Streptococcus pneumoniae [21]): 0.016 µg/mL (≈ 0.0214 µM); MIC (Streptococcus pneumoniae [22]): 64 µg/mL (≈ 85.6 µM); MIC (Streptococcus pneumoniae [23]): > 64 µg/mL; MIC (Streptococcus pneumoniae [24]): 0.5 µg/mL (≈ 0.668 µM); MIC (Streptococcus pneumoniae [25]): 8 µg/mL (≈ 10.7 µM); MIC (Streptococcus pneumoniae [26]): 16 µg/mL (≈ 21.4 µM); MIC (Streptococcus pyogenes [27]): 0.5 µg/mL (≈ 0.668 µM); MIC (Streptococcus pyogenes [28]): 4 µg/mL (≈ 5.35 µM); MIC (Streptococcus pyogenes [29]): 8 µg/mL (≈ 10.7 µM); MIC (Streptococcus pyogenes [30]): 1 µg/mL (≈ 1.34 µM); MIC (Streptococcus pyogenes [31]): 0.5 µg/mL (≈ 0.668 µM); MIC (Streptococcus pyogenes [32]): 1 µg/mL (≈ 1.34 µM)
CC[C@H]1OC(=O)[C@H](C)[C@@H](O[C@H]2C[C@@](C)(OC)[C@@H](O)[C@H](C)O2)[C@H](C)[C@@H](O[C@@H]2O[C@H](C)C[C@H](N(C)C)[C@H]2O)[C@](C)(O)C[C@@H](C)CN(C)[C@H](C)[C@@H](O)[C@]1(C)O [AZITHROMYCIN] | 0.125 µg/mL (≈ 0.167 µM) | 2 µg/mL (≈ 2.67 µM) | 32 µg/mL (≈ 42.7 µM) | > 64 µg/mL | > 64 µg/mL | 0.125 µg/mL (≈ 0.167 µM) | 4 µg/mL (≈ 5.34 µM) | 8 µg/mL (≈ 10.7 µM) | 0.125 µg/mL (≈ 0.167 µM) | 0.25 µg/mL (≈ 0.334 µM) | 16 µg/mL (≈ 21.4 µM) | > 64 µg/mL | 2 µg/mL (≈ 2.67 µM) | > 64 µg/mL | > 64 µg/mL | > 64 µg/mL | > 64 µg/mL | > 64 µg/mL | > 64 µg/mL | > 64 µg/mL | MIC (Streptococcus pneumoniae [21]): 0.03 µg/mL (≈ 0.0401 µM); MIC (Streptococcus pneumoniae [22]): > 64 µg/mL; MIC (Streptococcus pneumoniae [23]): > 64 µg/mL; MIC (Streptococcus pneumoniae [24]): 2 µg/mL (≈ 2.67 µM); MIC (Streptococcus pneumoniae [25]): > 64 µg/mL; MIC (Streptococcus pneumoniae [26]): > 64 µg/mL; MIC (Streptococcus pyogenes [27]): 4 µg/mL (≈ 5.34 µM); MIC (Streptococcus pyogenes [28]): 4 µg/mL (≈ 5.34 µM); MIC (Streptococcus pyogenes [29]): > 64 µg/mL; MIC (Streptococcus pyogenes [30]): 4 µg/mL (≈ 5.34 µM); MIC (Streptococcus pyogenes [31]): 8 µg/mL (≈ 10.7 µM); MIC (Streptococcus pyogenes [32]): 8 µg/mL (≈ 10.7 µM)
